The target in experiment [1] is Transcription factor p65 (Mus musculus) (UniProt Q04207). Nature of the experiment: Inhibition of NF-kappaB p65 activation/translocation in LPS-stimulated mouse BV2 cells assessed as down regulation of iNOS at 2 to 4 uM measured after 15 to 120 mins post stimulation by Western blot analysis. In kind it is cell-based. The conditions noted are these: BV-2. The procedure, abridged: (§1)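 BV2 microglia in DMEM with 5% FBS were pretreated with compound or solvent, then stimulated with LPS 0.5 µg/mL for 15 to 120 min. Western blots were probed for iNOS, cytosolic IκBα, and cytosolic and nuclear p65. Membranes were blocked in 5% milk/PBST, primary antibody overnight at 4 °C, HRP secondary 1 h, ECL detection. Signals normalized to β-actin; at least three independent experiments.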
Sequence of Transcription factor p65 (Mus musculus) (Q04207 whole entry): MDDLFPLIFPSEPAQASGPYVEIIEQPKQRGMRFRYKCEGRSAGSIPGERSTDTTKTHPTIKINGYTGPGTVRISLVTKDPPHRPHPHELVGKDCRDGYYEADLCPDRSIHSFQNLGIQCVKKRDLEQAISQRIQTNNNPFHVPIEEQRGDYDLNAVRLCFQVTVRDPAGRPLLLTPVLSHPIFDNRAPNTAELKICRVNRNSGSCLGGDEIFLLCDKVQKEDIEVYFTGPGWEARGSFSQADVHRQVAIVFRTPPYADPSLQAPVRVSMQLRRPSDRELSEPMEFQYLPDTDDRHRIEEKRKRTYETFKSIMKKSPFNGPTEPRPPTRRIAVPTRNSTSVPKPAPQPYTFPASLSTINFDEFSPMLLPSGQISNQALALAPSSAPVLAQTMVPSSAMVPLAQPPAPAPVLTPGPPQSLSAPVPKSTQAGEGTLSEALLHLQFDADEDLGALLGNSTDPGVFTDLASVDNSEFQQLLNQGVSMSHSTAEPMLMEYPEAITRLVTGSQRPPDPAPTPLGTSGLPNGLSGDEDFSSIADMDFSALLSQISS
On the technique in general: In western blotting, separated proteins are transferred to a membrane and probed.

For experiment [2], the system named is A549. Nature of the experiment: Cytotoxicity against human A549 cells after 3 days by SRB assay. The class given is functional, cell-based. The procedure, abridged:
(§2)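 Cell lines kept in RPMI-1640 with […], 0.25% sodium bicarbonate, 10% FBS and 100 µg/mL kanamycin. Freshly trypsinized cells seeded at 1500-7500 cells/well. Compounds added from DMSO-diluted stock, 3 days culture. Attached cells fixed with cold 50% TCA, stained with 0.4% SRB, bound dye solubilized, absorbance read at 562 nm.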
In general terms: Sulforhodamine B stains cellular protein and so reports cell mass.

Experiment [3] in a line: Cytotoxicity against human KBVIN cells after 3 days by SRB assay. The class given is functional, cell-based. The method in brief: as §2
The target in experiment [4] is T1, NF-kappa-B inhibitor alpha (Mus musculus) (UniProt Q9Z1E3).
T1 sequence (whole entry): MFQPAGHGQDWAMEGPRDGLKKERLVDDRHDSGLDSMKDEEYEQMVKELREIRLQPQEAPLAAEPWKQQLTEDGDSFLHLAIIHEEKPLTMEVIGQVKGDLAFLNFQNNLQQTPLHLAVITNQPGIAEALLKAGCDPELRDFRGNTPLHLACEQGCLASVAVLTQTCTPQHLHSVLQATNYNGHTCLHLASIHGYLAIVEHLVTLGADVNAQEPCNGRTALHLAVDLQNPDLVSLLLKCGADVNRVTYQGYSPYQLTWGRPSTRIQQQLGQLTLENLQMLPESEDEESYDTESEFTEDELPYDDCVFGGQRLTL
Nature of the experiment: Inhibition of IkappaB-alpha degradation in LPS-stimulated mouse BV2 cells at 2 to 4 uM measured after 15 to 120 mins post stimulation by Western blot analysis. The class given is cell-based. Conditions: BV-2. The method in brief: as §1

In experiment [5] the test system is DU-145. Nature of the experiment: Cytotoxicity against human DU145 cells after 3 days by SRB assay. In kind it is functional, cell-based. The procedure, abridged: as §2
Experiment [6] is described as follows: Inhibition of NOX-dependent ROS production in mouse BV2 cells by chemiluminescence assay. In kind it is cell-based. The conditions noted are these: BV-2. The method in brief:
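BV2 cell homogenate (50 µg) was incubated with compound for 20 min at 37 °C in the dark. Superoxide production was started with 200 µM NADPH and chemiluminescence followed for 30 min. AUC was taken as ROS production. DPI was the positive control. IC50 given as mean ± SEM of three experiments on different days using cells from different passages.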

Experiment [7] concerns KB. Nature of the experiment: Cytotoxicity against human KB cells after 3 days by SRB assay. In kind it is functional, cell-based. The method in brief:
as §2

For experiment [8], the system named is Radical scavenging activity. As to the kind of experiment: Antioxidant activity assessed as inhibition of DPPH free radical scavenging activity. The class given is functional.
The test system of experiment [9] is A549. As to the kind of experiment: Growth inhibition of human A549 cells at 20 ug/mL after 3 days by SRB assay. The class given is functional. The conditions noted are these: A549, 72 h, read-out: GI. The method in brief:
(§3)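 Cells grown in RPMI-1640 (10% FBS, HEPES, bicarbonate, kanamycin), trypsinized and seeded at 1500-7500 cells/well. Compound given from DMSO-diluted stock, 3 days culture. Cells fixed with cold 50% trichloroacetic acid, stained with 0.4% sulforhodamine B, dye solubilized and absorbance measured at 562 nm.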

For experiment [10], the system named is DU-145. Nature of the experiment: Growth inhibition of human DU145 cells at 20 ug/mL after 3 days by SRB assay. The class given is functional. The conditions noted are these: DU-145, 72 h, read-out: GI. The method in brief:
as §3

The nature of experiment [11]: Growth inhibition of human KBVIN cells at 20 ug/mL after 3 days by SRB assay. In kind it is functional. Conditions: 72 h, read-out: GI. The procedure, abridged: as §3
Experiment [12] deals with T1, NF-kappa-B inhibitor alpha (Mus musculus). Nature of the experiment: Inhibition of IkappaB-alpha degradation in LPS-stimulated mouse BV2 cells at 1 to 2 uM measured after 15 to 120 mins post stimulation by Western blot analysis. The conditions noted are these: BV-2. The class given is cell-based. The method in brief: as §1
Experiment [13] addresses Transcription factor p65 (Mus musculus) (UniProt Q04207). As to the kind of experiment: Inhibition of NF-kappaB p65 activation/translocation in LPS-stimulated mouse BV2 cells assessed as down regulation of iNOS at 1 to 2 uM measured after 15 to 120 mins post stimulation by Western blot analysis. The class given is cell-based. Conditions: BV-2. The method in brief: as §1

Experiment [14] deals with KB. Nature of the experiment: Growth inhibition of human KB cells at 20 ug/mL after 3 days by SRB assay. The class given is functional. Conditions: 72 h, read-out: GI. The method in brief: as §3
Setting [15] is: Homo sapiens, A549, 72 h, read-out: EC50.
Where [16] appears, read: Homo sapiens, KBVIN, 72 h, read-out: EC50.
The mark [17] stands for this setting: Homo sapiens, DU-145, 72 h, read-out: EC50.
[18] abbreviates: Homo sapiens, KB, 72 h, read-out: EC50.

SMILES strings stand for the structures. Calls of active or inactive are those of the source. The calls are words filed in the database; no cut-off is given here.

Take `COc1cccc(/C=C/C(=O)c2cc(C(=O)/C=C/c3cccc(OC)c3OC)c(O)cc2O)c1OC`: the inhibition result in [1] and in [4] was “Active” in each case. The EC50 (usually the concentration needed to bring the measured effect to its halfway point) in the experiment with A549 [2] (setting [15]) came out at 4.38 µM; in [3] (setting [16]), 5.14 µM; in the experiment on DU-145 [5] (setting [17]), 2.45 µM; in the experiment with KB [7] (setting [18]) it was 2.06 µM. Besides, the 50% inhibitory concentration (IC50) (commonly the concentration at which inhibition is half-maximal) is 89 µM in [6] and “Not Active” in [8].
Turning to `c1ccc2c(c1)[I+]c1ccccc1-2` [DIPHENYLENEIODONIUM], the IC50 was 0.65 µM in experiment [6] and “Not Active” in experiment [8].
For `CC(=O)c1cc(C(=O)/C=C/C=C/c2ccccc2)c(O)cc1O`, the EC50 entry (with A549 [2] (a549); in [3] (kbvin); with DU-145 [5] (du-145); with KB [7] (kb)) was “Not Active” each time. For the same compound, the IC50 in [6] was 120 µM; in experiment [8], “Not Active”.
Take `Cc1ccsc1/C=C/C(=O)c1cc(C(=O)/C=C/c2sccc2C)c(O)cc1O`: the EC50 entry (with A549 [2] (a549); in experiment [3] (kbvin); with DU-145 [5] (du-145); with KB [7] (kb)) was “Not Active” in each case. Further, the IC50 is 81.4 µM in experiment [6] and “Not Active” in experiment [8].
In the case of `CC(=O)c1cc(C(=O)/C=C/c2ccc3c(c2)OCO3)c(O)cc1O`, the 50% effective concentration (EC50) is 19.4 µM with A549 [2] (setting [15]), 17.2 µM in [3] (setting [16]), 16.3 µM in the experiment with DU-145 [5] (setting [17]) and 17.2 µM in the experiment on KB [7] (setting [18]). Also, the results for the concentration for half-maximal inhibition (IC50) in experiment [6] and in experiment [8] were 72 µM and “Not Active”, respectively.
On to `Cc1ccc(/C=C/C(=O)c2cc(C(=O)/C=C/c3ccc(C)o3)c(O)cc2O)o1`, for which the EC50 entry (in the experiment on A549 [2] (a549); in [3] (kbvin); in the experiment on DU-145 [5] (du-145); in the experiment on KB [7] (kb)) was “Not Active” throughout. Besides, the IC50 was 60.4 µM in [6] and “Not Active” in experiment [8].
`O=C(/C=C/c1ccccc1)c1cc(C(=O)/C=C/c2ccccc2)c(O)cc1O`: the EC50 with A549 [2] (setting [15]) was 4.08 µM; in [3] (setting [16]), 1.57 µM; in the experiment on DU-145 [5] (setting [17]), 1.7 µM; with KB [7] (setting [18]), 1.62 µM. Besides, the IC50 is 122 µM in [6] and “Not Active” in experiment [8].
As to `COc1ccc(OC)c(/C=C/C(=O)c2cc(C(=O)/C=C/c3cc(OC)ccc3OC)c(O)cc2O)c1`, the inhibition of growth at 20 µg/mL (with A549 [9]; in the experiment with DU-145 [10]; in [11]) was < 50% throughout. For the same compound, the IC50 was 95 µM in experiment [6] and “Not Active” in experiment [8]. Further, the concentration for a half-maximal effect (EC50) with KB [7] (setting [18]) stood at 40.1 µM.
For `Cc1c(C)c2c(c(C)c1O)CCC(C)(C(=O)O)O2` (configuration not stated) [TROLOX], in [8] (read-out: IC50), the concentration for half-maximal inhibition (IC50) was determined as 30.2 µM.
Turning to `COC(=O)[C@@H](N)CCCNC(=N)N[N+](=O)[O-]` [L-NAME], in experiment [8], the IC50 entry is recorded as “Not Active”.
`COc1cccc(/C=C/C(=O)c2cc(C(=O)/C=C/c3cccc(OC)c3)c(O)cc2O)c1`: the half-maximal effective concentration (EC50) with A549 [2] (setting [15]) stood at 8.76 µM; in experiment [3] (setting [16]) it was 2.07 µM; in the experiment with DU-145 [5] (setting [17]), 1.86 µM; with KB [7] (setting [18]), 2.88 µM. For the same compound, the IC50 in [6] was 127 µM; in [8], “Not Active”.
As to `O=C(/C=C/c1ccccn1)c1cc(C(=O)/C=C/c2ccccn2)c(O)cc1O`, the EC50 with A549 [2] (setting [15]) was found to be 13.7 µM; in experiment [3] (setting [16]), 11 µM; in the experiment with DU-145 [5] (setting [17]), 2.85 µM; with KB [7] (setting [18]) it was 2.93 µM. For the same compound, the IC50 in experiment [6] is 76.8 µM; in experiment [8], “Not Active”.
As for `O=C(/C=C/c1ccco1)c1cc(C(=O)/C=C/c2ccco2)c(O)cc1O`, the EC50 entry (in the experiment with A549 [2] (a549); in experiment [3] (kbvin); with DU-145 [5] (du-145); in the experiment with KB [7] (kb)) was “Not Active” each time. Further, the half-inhibitory concentration (IC50) in [6] was 49.6 µM; in experiment [8], “Not Active”.
Regarding `COc1ccc(/C=C/C(=O)c2cc(C(=O)/C=C/c3ccc(OC)c(OC)c3OC)c(O)cc2O)c(OC)c1OC`, the EC50 result (with A549 [2] (a549); in experiment [3] (kbvin); in the experiment on DU-145 [5] (du-145); in the experiment with KB [7] (kb)) was “Not Active” in each case. The IC50 in experiment [6] was 70.9 µM; in [8], “Not Active”.
On to `COc1ccc(/C=C/C(=O)c2cc(C(=O)/C=C/c3ccc(OC)c(OC)c3)c(O)cc2O)cc1OC`, for which the EC50 in the experiment with A549 [2] (setting [15]) was 9.14 µM; in experiment [3] (setting [16]) it was 7.02 µM; in the experiment with DU-145 [5] (setting [17]) it was 8.63 µM; in the experiment on KB [7] (setting [18]) it was 8.18 µM. Further, the IC50 is 49.1 µM in experiment [6] and “Not Active” in experiment [8]. Besides, the inhibition entry in [12] and in experiment [13] was “Active” throughout.
Take `COc1ccc(/C=C/C(=O)c2cc(C(=O)/C=C/c3ccc(OC)cc3)c(O)cc2O)cc1`: the inhibition of growth at 20 µg/mL in the experiment with A549 [9], in the experiment with DU-145 [10] and in the experiment with KB [14] was < 50% throughout. The EC50 in experiment [3] (setting [16]) was 34 µM. Besides, the half-inhibitory concentration (IC50) in experiment [6] is 150 µM; in [8], “Not Active”.
In the case of `COc1cc(OC)c(OC)cc1/C=C/C(=O)c1cc(C(C)=O)c(O)cc1O`, the EC50 result (in the experiment with A549 [2] (a549); in experiment [3] (kbvin); in the experiment on DU-145 [5] (du-145); with KB [7] (kb)) was “Not Active” each time. Moreover, the IC50 is 73 µM in [6] and “Not Active” in experiment [8].

Values taken from ChEMBL document CHEMBL1926582, “Bis-chalcone analogues as potent NO production inhibitors and as cytotoxic agents” (Eur J Med Chem, 2012).
